From ChEMBL document CHEMBL1157974, “C18 dibenzocyclooctadiene lignans from Kadsura philippinensis” (2006)

Tests used:
Format in all cases: functional
[1] = system: KB; test: Cytotoxicity against human KB cells by MTT assay; settings: read-out: ED50 (the source's name)
How it was run: (§1)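 Cells obtained from ATCC. Cytotoxicity read by MTT [3-(4,5-dimethylthiazol-2-yl)-2,5-diphenyltetrazolium bromide] colorimetric method.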

[2] = Cytotoxicity against human Hepa 59T/VGH cells by MTT assay; settings: read-out: ED50 (the source's name)
[3] = system: HeLa; test: Cytotoxicity against human HeLa cells by MTT assay; settings: read-out: ED50 (the source's name); how it was run: as §1
[4] = system: Radical scavenging activity; test: Antioxidant activity assessed as DPPH radical scavenging activity at 100 uM
How it was run: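 Test compound in 100 mM Tris-HCl (pH 7.4) added to 500 μM DPPH in ethanol (concentration of the added solution), shaken, then left 20 min at room temperature in the dark. Absorbance read at 517 nm by UV-vis spectrophotometer; a table footnote cites a DPPH-HPLC method. Values are mean ± SD of 8 samples.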

| Compound | EC50 [1] | EC50 [2] | EC50 [3] | Activity [4] |
| --- | --- | --- | --- | --- |
| COc1c2c(cc3c1-c1c(cc4c(c1OC)OCO4)[C@H](O)[C@@H](C)[C@@H](C)C3)OCO2 | ≥ 5 µg/mL | ≥ 5 µg/mL | ≥ 5 µg/mL | – |
| O=C1O[C@H]([C@@H](O)CO)C(O)=C1O | – | – | – | 12.5% |
| COc1cc2c(c(O)c1OC)-c1c(cc3c(c1OC)OCO3)[C@H](OC(=O)/C=C/c1ccccc1)[C@H](C)[C@H](C)C2 [1-DEMETHYLKADSUPHILIN A] | ≥ 5 µg/mL | ≥ 5 µg/mL | ≥ 5 µg/mL | – |
| C/C=C(/C)C(=O)O[C@H]1c2cc3c(c(OC)c2-c2c(cc(OC)c(OC)c2O)C[C@@H](C)[C@H]1C)OCO3 [ANGELOYLBINANKADSURIN A] | ≥ 5 µg/mL | ≥ 5 µg/mL | ≥ 5 µg/mL | 2.3% |
| COC1=C(OC)C(=O)[C@]23C(=C1)C[C@@H](C)[C@@]2(C)[C@@H](O)c1cc2c(cc13)OCO2 [KADSULIGNAN K] | ≥ 5 µg/mL | ≥ 5 µg/mL | ≥ 5 µg/mL | 4.6% |
| COc1cc2c(c(OC)c1OC)-c1c(cc3c(c1OC)OCO3)[C@H](OC(=O)/C=C/c1ccccc1)[C@H](C)[C@H](C)C2 [KADSUPHILINS A] | ≥ 5 µg/mL | ≥ 5 µg/mL | ≥ 5 µg/mL | 1.5% |
| COc1c(O)cc2c(c1OC)-c1c(cc3c(c1OC)OCO3)C[C@H](C)[C@H](C)[C@@H]2O [KADSUPHILINS B] | ≥ 5 µg/mL | ≥ 5 µg/mL | ≥ 5 µg/mL | – |
| C/C=C(/C)C(=O)O[C@H]1c2cc3c(c(OC)c2-c2c(cc(OC)c(OC)c2O)[C@H](OC(=O)/C(C)=C\C)[C@](C)(O)[C@H]1C)OCO3 [SCHIZANRIN J] | ≥ 5 µg/mL | ≥ 5 µg/mL | ≥ 5 µg/mL | 1.9% |
